# Shown are actives, neighbours in structure and some others; about 3% of the full set was active somewhere.
# Kir21 block = Kir2.1 (mouse) channel inhibition | P35561 | HEK293-Kir2.1, FluxOR thallium flux fluorescence; hits give low values | B-score at 10 µM | 310,000 tested, 0.85% active | AID 1672;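 active = fluorescence ratio B-score at or below minus 3 SD of library scores, with starting-brightness B-score within 2 SD, cut at about -4.2 in these data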;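 note: channel flux triggered by added potassium and thallium sulfate stimulus; B-score of peak minus minimum fluorescence over baseline after thallium stimulus; more negative B-score means stronger Kir2.1 block with less thallium influx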
# Target sequence (P35561 whole entry, looked up): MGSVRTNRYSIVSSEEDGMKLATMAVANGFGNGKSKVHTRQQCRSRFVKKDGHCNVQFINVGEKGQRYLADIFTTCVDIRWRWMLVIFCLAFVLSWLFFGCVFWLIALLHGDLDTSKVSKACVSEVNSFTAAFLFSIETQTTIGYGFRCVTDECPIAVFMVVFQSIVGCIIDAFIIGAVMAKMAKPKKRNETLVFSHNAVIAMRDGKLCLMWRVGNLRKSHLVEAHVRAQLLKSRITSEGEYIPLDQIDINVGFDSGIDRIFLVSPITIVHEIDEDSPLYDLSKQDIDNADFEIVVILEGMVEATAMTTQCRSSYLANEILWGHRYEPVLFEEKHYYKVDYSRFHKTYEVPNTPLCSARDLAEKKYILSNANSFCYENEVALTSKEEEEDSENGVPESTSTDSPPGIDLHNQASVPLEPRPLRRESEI
# ANO1 block = blocks the mouse calcium-activated chloride channel TMEM16A | Q8BHY3 | HEK293 TMEM16A/YFP iodide influx fluorescence, ionomycin | normalized B-score (activity score, 25-100; higher = stronger inhibition) at 10 µM | 310,000 tested, 1.2% active | AID 588511;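 active = ratio plate-corrected score three or more library SD toward inhibition, starting fluorescence score within five deviations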;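 note: score derived from kinetic fluorescence span divided by baseline fluorescence per well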
# SR-BI DiI-HDL act = activators of SR-BI mediated HDL lipid uptake | CHO ldlA[mSR-BI] cells, DiI-HDL uptake fluorescence, 3 h; 100 = double the neutral-control signal | 320,000 tested, 0.096% active | activation, % at 12.5 µM;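 active = mean replicate activation of at least 60% and every replicate at or above 60%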;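 note: 0% = median plate neutral-control signal and 100% = twice that signal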
#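 Material: SR-BI-overexpressing, LDLR-lacking CHO cells | Dosing: Single compound concentration, delivered by pin transfer | Probe or stimulus: Labelled HDL, 10 µg/mL | Signal: Bottom-read cell fluorescence after medium removal, ex 550/em 595 nm | Schedule: 3 h, 37 °C | Evaluation: HDL uptake via cellular fluorescence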
# DNA FID counter = displaces DNA intercalator in HCV helicase counter-screen. 290,000 tested, 0.17% active. inhibition, % at 7.9 µM. DNA fluorescent intercalator displacement, fluorescence. AID 1845; in the data active = inhibition above about 37%;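 note: 0% = vehicle and 100% = reference compound; higher means more ethidium bromide displaced from hairpin DNA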
# ANO1 activ = mouse TMEM16A channel activation, primary screen; Q8BHY3; HEK293 TMEM16A/YFP-H148Q/I152L, iodide quench fluorescence; hits give low values; B-score at 10 µM; 340,000 tested, 0.3% active; AID 623877;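 active = fluorescence-ratio B-score plate-corrected deviation score at least 3 library SD below zero, with starting fluorescence score within 5 deviations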;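 note: channel opened by trigger with iodide after compound preincubation; score built on the fluorescence ratio of max minus min over baseline; more negative score means more quench and so TMEM16A activation or potentiation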
# SR-BI HDL uptake = inhibitors of mouse SR-BI mediated HDL lipid uptake. ldlA[mSR-BI] CHO cells, DiI-HDL uptake fluorescence, 3 h. AID 488896. 320,000 tested, 0.96% active. inhibition, % at 12.5 µM. Q61009;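 active = mean replicate inhibition of at least 70% and a set share of replicates each scoring 70 or more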;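 note: 0% = median of neutral control wells and 100% = median of positive control wells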
# * marks the source's active call; other numbers are inactive results; i = inactive; . = no result shown.
SMILES,Kir21 block,ANO1 block,SR-BI DiI-HDL act,DNA FID counter,ANO1 activ,SR-BI HDL uptake
CON/C=C(\C=Nc1ccc(Cl)cc1)c1ncc(C(F)(F)F)cc1Cl,-0.02,i,-73.0,-1.4,i,73.0*
COCCSc1ccccc1C(=O)Nc1ccc(S(=O)(=O)N2CCOCC2)cc1,-0.07,i,-3.8,-13.7,i,3.8
CCOC(=O)C1CCN(S(=O)(=O)c2cccc(-c3cn4ccccc4n3)c2)CC1,-1.73,25*,-13.5,-22.2,i,13.5
CCCCc1cc(=O)oc2cc(OCc3cc(OC)c(OC)c(OC)c3)c(Cl)cc12,-2.05,i,28.3,0.6,-4.92*,-28.3
Cc1ccc(OCC(=O)Oc2ccc(C(C)C)cc2)cc1,0.36,i,7.2,-12.7,i,-7.2
Fc1ccc(Nc2nc(-c3ccncc3)nc3ccccc23)cc1,0.6,i,-77.9,-2.5,i,77.9*
CC(=O)c1ccc(NC(=O)CCCN2C(=O)C(c3ccccc3)Oc3cccnc32)cc1 (stereo unspecified),-4.25*,i,-40.8,-37.5,i,40.8
O=C(Cc1ccccc1)c1ccc(N2CCOCC2)cc1,.,.,-7.6,.,i,7.6
CC(C)(C)OC(=O)NCCCCCc1nnc(SCc2ccccc2)o1,-4.1,i,-5.7,-51.7,i,5.7
O=C(NN=C1CCCC1)c1ccc(O)cc1,0.44,i,21.8,-3.1,i,-21.8
CC1Oc2ccccc2N(CC(=O)N(Cc2ccccc2)Cc2ccccn2)C1=O (stereo unspecified),-0.06,i,4.9,-27.4,i,-4.9
Cc1ccccc1N=Nc1c(C)[nH]n(-c2ccccc2)c1=O,.,.,.,-0.6,.,.
COc1cc(C(F)(F)F)c(C(=O)N(C)Cc2cc(Cl)cc(Cl)c2)cn1,-0.67,i,-7.6,-29.6,i,7.6
CN(CCCC1CCCC1)C(=O)CC1C(=O)NCCN1Cc1cccc(F)c1F (stereo unspecified),-0.03,i,-24.1,-41.8,i,24.1
CCOC(=O)C1CCN(C(=O)c2ccc(OCC(=O)Nc3ccc(OCC)cc3)c(OC)c2)CC1,-0.42,i,-83.5,.,i,83.5*
CCN(c1nc(N)c(C(=O)N=C(N)N)nc1Cl)C(C)C,-5.72*,i,-11.2,.,i,11.2
O=C(CCc1nc(-c2ccccc2)c(-c2ccccc2)o1)OCc1ccc(Br)cc1,-1.61,i,35.9,-6.5,i,-35.9
Nc1cc(=O)[nH]c2ncnn12,.,.,11.9,.,i,-11.9
CCN(C(=O)CSc1nnnn1-c1ccc(Cl)cc1)C1CCS(=O)(=O)C1 (stereo unspecified),.,.,-8.0,.,i,8.0
CCOC(=O)C(=Cc1ccc(-c2ccsc2C(=O)OC)o1)C(=O)OCC,0.22,i,-75.8,-12.5,i,75.8*
N#Cc1nc(-c2cccc3ccccc23)oc1NCCN1CCCCC1,-4.93*,i,10.6,8.6,i,-10.6
Cc1ccc(-c2nc3c(Cl)cc(Cl)cc3c(=O)n2O)cc1,0.36,100*,15.1,-9.6,i,-15.1
Cc1cccc(-c2cc3nc(C)cc(NCCCN(C)C)n3n2)c1,-1.31,i,11.8,34.9,.,-11.8
Cn1c(N)c(C(=O)COC(=O)CC2CC3CCC2C3)c(=O)n(C)c1=O (stereo unspecified),1.26,i,11.7,-6.0,i,-11.7
O=C(N/N=C/c1ccc(-n2ccnc2)cc1)c1cccs1,-0.02,i,-9.8,-11.5,i,9.8
SMILES,Kir21 block,ANO1 block,SR-BI DiI-HDL act,DNA FID counter,ANO1 activ,SR-BI HDL uptake
CC(C)CC(=NNC(=O)c1ccncc1)c1cc(Cl)ccc1O,.,.,-126.9,.,i,126.9*
CCCCc1cc(O)c(CCCC)c(O)c1,-1.33,100*,11.7,-2.8,i,-11.7
C=CCOc1cccc(CNCc2ccncc2)c1,-0.48,i,9.5,-0.8,i,-9.5
COc1ccc(CNC(=O)c2cc(-c3ccncc3)nc3c(C)cc(C)cc23)cc1OC,0.94,i,-71.5,-7.1,i,71.5*
COc1ccc(-c2nnn(CC(=O)N(C3CCCC3)C(C)C(=O)NC3CCCC3)n2)cc1OC (stereo unspecified),2.16,i,-52.4,-19.8,i,52.4
O=C(O)c1ccccc1NSc1ccccc1[N+](=O)[O-],0.23,i,2.8,-15.2,i,-2.8

# Screening results from PubChem BioAssay.
